The assay deals with Mycobacterium tuberculosis. The experiment in a line: Antimycobacterial activity against drug-resistant Mycobacterium tuberculosis H37Rv at 2mg/mL by BACTEC assay. The class given is functional, organism-based. Summed up:
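Radiometric BACTEC 12B (7H12) vials with a growing inoculum of 2.5-5.0 × 10⁵ CFU/vial, two-fold compound dilutions, 37 °C. Growth index read daily in a BACTEC 460 until 1:100 inoculum controls reached GI 30. Percent inhibition = (GI test/GI control) × 100.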

Active and inactive are the calls of the source. The rule behind the calls is not given here.

As for `CO[C@H]1/C=C/O[C@@]2(C)Oc3c(C)c(O)c4c(O)c(c(/C=N/N5CCN(C)CC5)c(O)c4c3C2=O)NC(=O)/C(C)=C\C=C\[C@H](C)[C@H](O)[C@@H](C)[C@@H](O)[C@@H](C)[C@H](OC(C)=O)[C@@H]1C` [RIFAMPIN], the outcome was inactive.
